# PAFAH1B2 inh – PAFAH1B2 enzyme inhibitors, primary screen, biochemical, fluorescence polarization, human | inhibition, % at 3.39 µM | 340,000 tested, 1.2% active | recombinant PAFAH1B2, FP-rhodamine activity probe | Platelet-activating factor acetylhydrolase IB subunit alpha2 (Homo sapiens), P68402 | AID 492953, 2010;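 active = inhibition above the mean of all tested compounds plus 3 SD, cut at about 24% in these data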;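 note: 0% = enzyme with DMSO and 100% = wells lacking PAFAH1B2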
# Target sequence (P68402 whole entry, looked up): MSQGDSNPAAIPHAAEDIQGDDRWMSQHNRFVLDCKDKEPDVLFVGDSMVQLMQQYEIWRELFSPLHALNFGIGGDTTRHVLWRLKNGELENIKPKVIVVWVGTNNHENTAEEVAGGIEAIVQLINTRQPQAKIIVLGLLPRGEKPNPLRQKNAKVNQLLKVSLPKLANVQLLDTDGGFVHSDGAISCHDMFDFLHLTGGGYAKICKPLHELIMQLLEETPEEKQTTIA
# NR3A LBD binder – binders of NR3A ligand-binding domain, primary screen, biophysical, differential scanning fluorimetry, uHTS. Glutamate receptor ionotropic, NMDA 3A (GRIN3A) ligand-binding domain. NR3A LBD differential scanning fluorimetry, Tm shift; 0% = protein alone, 100% = glycine-bound protein. Tm shift relative to glycine control, % at 25 µM. 340,000 tested, 2.5% active. AID 1259313, 2017;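 active = melting temperature shift of at least 10% of the positive control shift, at one fixed dose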
# PAFAH1B3 inh – PAFAH1B3 enzyme inhibitors, primary screen, biochemical, fluorescence polarization, human; Platelet-activating factor acetylhydrolase IB subunit alpha1 (Homo sapiens), Q15102; recombinant PAFAH1B3, FP-rhodamine probe; 340,000 tested, 0.28% active; inhibition, % at 3.39 µM;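 active = inhibition above the screen-wide average of all tested compounds plus 3 SD, cut at about 25% in these data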;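 note: 0% = enzyme with DMSO only and 100% = wells lacking PAFAH1B3 protein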
# PAFAH2 FP inh – PAFAH2 enzyme inhibitors, primary screen, biochemical, fluorescence polarization, human; recombinant PAFAH2, FP-rhodamine activity probe; 340,000 tested, 0.99% active; Platelet-activating factor acetylhydrolase 2, cytoplasmic (Homo sapiens), Q99487; inhibition, % at 3.39 µM;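 active = inhibition above the mean over all tested compounds plus 3 SD, cut at about 30% in these data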;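 note: inhibitors block probe labeling of enzyme so polarization drops; 0% = enzyme with DMSO and 100% = wells lacking PAFAH2 protein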
# pPAFAH FP inh – pPAFAH enzyme inhibitors, primary screen, biochemical, fluorescence polarization, human; 330,000 tested, 1.5% active; recombinant pPAFAH, FP-rhodamine probe fluorescence polarization; AID 463082, 2010; inhibition, % at 3.39 µM; Platelet-activating factor acetylhydrolase (Homo sapiens), Q13093;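 active = inhibition above the mean inhibition across the screen plus 3 SD, cut at about 25% in these data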;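 note: inhibitors block binding of the rhodamine activity-based probe so polarization drops; 0% = enzyme with DMSO and 100% = wells lacking pPAFAH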
# Target sequence (Q13093 whole entry, looked up): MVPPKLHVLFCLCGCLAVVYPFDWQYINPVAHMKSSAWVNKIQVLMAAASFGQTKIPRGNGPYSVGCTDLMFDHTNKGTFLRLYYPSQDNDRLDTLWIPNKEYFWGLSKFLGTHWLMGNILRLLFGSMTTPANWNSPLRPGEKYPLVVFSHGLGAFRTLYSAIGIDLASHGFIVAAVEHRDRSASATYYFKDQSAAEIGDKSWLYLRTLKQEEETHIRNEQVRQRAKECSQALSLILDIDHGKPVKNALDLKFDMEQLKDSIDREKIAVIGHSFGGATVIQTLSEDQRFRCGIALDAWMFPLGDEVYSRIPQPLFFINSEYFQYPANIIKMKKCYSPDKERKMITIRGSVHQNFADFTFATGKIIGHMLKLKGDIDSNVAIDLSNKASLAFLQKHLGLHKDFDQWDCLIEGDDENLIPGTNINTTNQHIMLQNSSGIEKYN
# UCH37 inh – inhibitors of human UCH37 deubiquitinase, primary screen, biochemical, Ub-AMC cleavage, fluorescence; purified proteasome/UCH37; 330,000 tested, 0.33% active; Ubiquitin carboxyl-terminal hydrolase isozyme L5 (Homo sapiens), Q9Y5K5; inhibition, % (test concentration not listed);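 active = mean inhibition over replicate wells above about 20%, limit read from the data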;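 note: 0% = compound-free wells with enzyme and 100% = wells lacking proteasome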
#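 Test system – human UCH37 enzyme supplied as purified proteasome complex · Incubation – 30 min preincubation with enzyme, 25 min cleavage at room temperature · Detection – AMC fluorescence from Ub-AMC cleavage, excitation 355 nm, emission 460 nm · Benchmarks – no-proteasome wells (full inhibition) and compound-free wells (no inhibition)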
# PAFAH2 confirm – PAFAH2 enzyme inhibitors, confirmation, biochemical, fluorescence polarization, human; shares compounds with PAFAH2 FP inh; recombinant PAFAH2, FP-rhodamine activity probe; inhibition, % at 3.39 µM; 2,300 tested, 65% active; AID 493030, 2011;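 active = mean inhibition over three repeats above a set limit taken from the earlier primary screen, cut at about 30% in these data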;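 note: inhibitor blocks binding of rhodamine activity probe so polarization falls; 0% = enzyme with DMSO and 100% = wells lacking PAFAH2 protein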
# * hit, by the source's call; i = inactive; / = no result shown. Only some compounds are listed: those with a hit (about 4.8% of all), similar ones and a draw of the others.
SMILES,PAFAH1B2 inh,NR3A LBD binder,PAFAH1B3 inh,PAFAH2 FP inh,pPAFAH FP inh,UCH37 inh,PAFAH2 confirm
Cc1c(Cl)cnc(NC(=O)COC(=O)c2cccs2)c1Cl,-2,0,6,58*,-1,4,41*
NC(=O)c1ccc(NC(=O)COC(=O)c2ccc(Br)c(S(=O)(=O)N3CCOCC3)c2)cc1,1,1,1,5,/,2,/
O=C(N/N=C/c1coc2ccccc2c1=O)c1cc(Br)c(O)c(Br)c1,5,0,4,71*,/,/,55*
COc1ccccc1/C=C/C(=O)OCC(=O)Nc1ccc2c(c1)OCCO2,-1,-13,5,80*,16,-7,78*
O=C(NN=Cc1ccc(-c2ccccc2)o1)c1ccccc1O,/,/,/,/,/,-43,/
C=CCc1cccc(C=NNC(=O)c2ccccc2OC)c1O,/,/,/,/,/,5,/
CCc1ccc(N=C2NC(=O)/C(=C/c3cc(OC)c(O)c(OC)c3)S2)cc1,-8,3,-12,-14,/,3,/
COc1ccc(C(=O)OCC(=O)NC(Cc2ccccc2)C(C)=O)cc1S(=O)(=O)N1CCCC1 (centres undefined),1,3,3,35*,/,-6,32*
Cn1ncc(Cl)c1C(=O)NN=Cc1ccccn1,/,/,/,/,/,-1,/
O=C(c1ccc(COc2ccc(Cl)cc2Cl)o1)N1CCCC1,6,-2,-9,30*,/,2,29
Cn1ccc(C(=O)OCC(=O)Nc2cccc(Cl)c2)n1,-2,-2,-1,83*,4,2,78*
CC1CCc2sc(C(=O)OCC(=O)NCc3ccccc3)cc2C1 (centres undefined),3,1,8,38*,9,3,40*
COCCn1c(NCc2ccccc2)nc2c1c(=O)[nH]c(=O)n2C,6,3,-1,-5,1,-1,/
CCC(C)c1ccccc1OCCOCCN1CCCC1 (centres undefined),-5,2,3,0,0,-1,/
Cc1ccc(NC(=O)CON=Cc2ccccc2C)c(C)c1,/,/,/,/,/,3,/
O=C(COC(=O)c1cc2ccccc2cc1O)NC1CCCCC1,3,1,5,48*,8,0,33*
Cc1cccc(-n2c(C)cc(C=NNC(=O)c3ccc(CN4CCOCC4)cc3)c2C)c1,/,/,/,/,/,4,/
O=C(Nc1cccc(Cl)c1)c1cc(N=Nc2ccc([N+](=O)[O-])cc2Cl)ccc1O,18,19*,23,33*,22,17,4
CCCCNC(=O)COC(=O)c1ccccc1F,7,0,0,46*,12,5,40*
COc1ccc(OC)c(/C=C/C(=O)OCC(=O)NCc2cccs2)c1,3,0,9,46*,-2,-106,50*
O=C(Nc1cccc(-c2csc(Nc3cccc(C(F)(F)F)c3)n2)c1)c1cc([N+](=O)[O-])cc(C(F)(F)F)c1,-6,2,7,30*,1,-1,-9
COc1ccc(C(=O)O/N=C(/c2ccccc2)c2ccncc2)cc1,-2,1,3,78*,5,/,71*
O=C(COC(=O)c1ccc(F)cc1F)Nc1ccc(Cl)cn1,3,2,6,39*,14,3,31*
Cc1ccc(C(=O)OCC(=O)Nc2ncc(Cl)cc2Cl)cc1NC(=O)c1ccco1,1,0,9,42*,10,2,41*
Cc1ccc(-c2nnc(SCC(=O)NN=Cc3ccc(C)s3)n2-c2ccc(C)cc2)cc1,/,/,/,/,/,-1,/
SMILES,PAFAH1B2 inh,NR3A LBD binder,PAFAH1B3 inh,PAFAH2 FP inh,pPAFAH FP inh,UCH37 inh,PAFAH2 confirm
CCOc1cc(C=NNc2ccccc2Cl)ccc1OCC(=O)O,/,/,/,/,/,7,/
O=C(COC(=O)c1cccc(Cl)c1)NCc1ccccc1,2,2,5,20,14,0,/
CCCOc1ccccc1/C=C(\C#N)C(=O)Nc1cccnc1,7,-3,0,40*,-1,7,29
COc1ccc(N/N=C(\C#N)C(=N)N2CCCCC2)cc1,3,-2,9,-4,11,/,/
Cc1ccc(C(=O)OCC(=O)NC2CC2)cc1S(=O)(=O)N1CCOCC1,-5,0,4,51*,12,2,32*
O=C(COC(=O)c1ccc(O)cc1)Nc1ccccc1[N+](=O)[O-],0,3,6,69*,0,3,67*
CC(=NNC(=S)NCc1ccccc1)c1ccc2ccccc2c1OC(F)F,/,/,/,/,/,1,/
N#Cc1ccccc1NC(=O)COC(=O)c1ccc(F)cc1F,1,-1,11,46*,16,1,17
Cc1ccc(NC(=S)NCCc2ccccc2)c(C)c1,2,1,6,9,4,2,/
CCN(c1ccccc1)S(=O)(=O)c1ccc(Cl)c(NC(=O)COC(=O)c2ccc(Cl)c(N)c2)c1,8,-5,6,40*,19,-22,20
O=C(CN1CCN(Cc2ccccc2)CC1)NN=Cc1ccccc1F,/,/,/,/,/,2,/
O=C(CNC(=O)c1cccnc1)NN=Cc1cc(Br)c(O)c(Br)c1,/,/,/,/,/,-12,/
O=C(OCc1nc2ccccc2s1)c1cccc(S(=O)(=O)N2CCOCC2)c1,0,4,9,45*,12,-5,29
CCN(CC)S(=O)(=O)c1ccc(Cl)c(NC(=O)COC(=O)c2cccn2C)c1,6,1,3,31*,20,1,21
Cc1ccc(C(=O)c2ccccc2C(=O)OCC(=O)NC(C)(C)C)cc1,0,2,9,62*,1,2,51*
COCCCn1c(=C(C#N)C(=O)NCCOC)sc(=Cc2ccccc2OC(F)F)c1=O,/,/,/,/,/,-9,/
COc1ccc(C=NNC(=O)c2ccc(OC)c(OC)c2)cc1COc1c(F)c(F)c(F)c(F)c1F,/,/,/,/,/,4,/
O=[N+]([O-])c1ccc(C=NNc2ncc(-c3ccccc3)cn2)cc1,/,/,/,/,/,5,/
N/C(Cc1cccs1)=N\OC(=O)COc1ccc(Br)cc1Cl,10,-10,1,5,5,3,/
C[n+]1ccc(C(=O)NCCC[N+](C)(C)C)cc1C=NO,/,/,/,/,/,6,/

# Source: PubChem (several laboratories)
